System: HEK-293T
Assay: Multiplex assay against HEK293T;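 as to Population Tubulin-Different-Phenotype (%): share of the cells with healthy nuclei that show this phenotype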
Type: toxicity, cell-based
Settings: human
Procedure, shortened: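 Four dyes were applied at seeding to live cells: Hoechst33342, BioTracker Green Microtubule Cytoskeleton Dye, MitoTracker Red and Annexin V Alexa Fluor 680. Imaging after compound addition used a CQ1 microscope at 37°C and 5% CO2. CellPathfinder machine-learning gating then sorted cells into Hoechst high-intensity objects or normal cells, normal cells into healthy, pyknosed or fragmented nuclei, and pyknosed cells into mitotic or apoptotic, with tubulin, mitochondrial-mass and membrane-permeability phenotypes given as per cents of healthy-nucleus cells.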

[1] = 12 h, 1 µM, compound concentration 1 uM, replicate 1
[2] = 12 h, 1 µM, compound concentration 1 uM, replicate 2
[3] = 12 h, 10 µM, compound concentration 10 uM, replicate 1
[4] = 12 h, 10 µM, compound concentration 10 uM, replicate 2
[5] = 24 h, 1 µM, compound concentration 1 uM, replicate 1
[6] = 24 h, 1 µM, compound concentration 1 uM, replicate 2
[7] = 24 h, 10 µM, compound concentration 10 uM, replicate 1
[8] = 24 h, 10 µM, compound concentration 10 uM, replicate 2
[9] = 48 h, 1 µM, compound concentration 1 uM, replicate 1
[10] = 48 h, 1 µM, compound concentration 1 uM, replicate 2
[11] = 48 h, 10 µM, compound concentration 10 uM, replicate 1
[12] = 48 h, 10 µM, compound concentration 10 uM, replicate 2

## Cc1cc(C)c(S(=O)(=O)N(Cc2ccc(-c3cccc(S(C)(=O)=O)c3)cc2)Cc2ccc(C(F)(F)F)o2)c(C)c1
[1]
  Population Apoptotic (%): 47%
  Population Fragmented Nuclei (%): 13%
  Population Healthy Nuclei (%): 36%
  Population Hoechst High Intensity Objects (%): 10%
  Population Membrane Permeable-Phenotype (%): 3%
  Population Mitochondria Different-Phenotype (%): 81%
  Population Mitotic Cells (%): 52%
  Population Normal (%): 89%
  Population Pyknosed Nuclei (%): 49%
  Population Tubulin-Different-Phenotype (%): 59%
  Total Cell Count: 263
[2]
  Population Apoptotic (%): 13%
  Population Fragmented Nuclei (%): 6%
  Population Healthy Nuclei (%): 49%
  Population Hoechst High Intensity Objects (%): 4%
  Population Membrane Permeable-Phenotype (%): 9%
  Population Mitochondria Different-Phenotype (%): 13%
  Population Mitotic Cells (%): 86%
  Population Normal (%): 95%
  Population Pyknosed Nuclei (%): 43%
  Population Tubulin-Different-Phenotype (%): 9%
  Total Cell Count: 213
[3]
  Population Apoptotic (%): 52%
  Population Fragmented Nuclei (%): 12%
  Population Healthy Nuclei (%): 35%
  Population Hoechst High Intensity Objects (%): 14%
  Population Membrane Permeable-Phenotype (%): 10%
  Population Mitochondria Different-Phenotype (%): 89%
  Population Mitotic Cells (%): 47%
  Population Normal (%): 85%
  Population Pyknosed Nuclei (%): 51%
  Population Tubulin-Different-Phenotype (%): 90%
  Total Cell Count: 216
[4]
  Population Apoptotic (%): 6%
  Population Fragmented Nuclei (%): 9%
  Population Healthy Nuclei (%): 48%
  Population Hoechst High Intensity Objects (%): 2%
  Population Membrane Permeable-Phenotype (%): 5%
  Population Mitochondria Different-Phenotype (%): 20%
  Population Mitotic Cells (%): 93%
  Population Normal (%): 97%
  Population Pyknosed Nuclei (%): 41%
  Population Tubulin-Different-Phenotype (%): 16%
  Total Cell Count: 145
[5]
  Population Apoptotic (%): 43%
  Population Fragmented Nuclei (%): 13%
  Population Healthy Nuclei (%): 44%
  Population Hoechst High Intensity Objects (%): 9%
  Population Membrane Permeable-Phenotype (%): 2%
  Population Mitochondria Different-Phenotype (%): 66%
  Population Mitotic Cells (%): 56%
  Population Normal (%): 90%
  Population Pyknosed Nuclei (%): 42%
  Population Tubulin-Different-Phenotype (%): 49%
  Total Cell Count: 304
[6]
  Population Apoptotic (%): 9%
  Population Fragmented Nuclei (%): 6%
  Population Healthy Nuclei (%): 64%
  Population Hoechst High Intensity Objects (%): 2%
  Population Membrane Permeable-Phenotype (%): 10%
  Population Mitochondria Different-Phenotype (%): 10%
  Population Mitotic Cells (%): 90%
  Population Normal (%): 97%
  Population Pyknosed Nuclei (%): 29%
  Population Tubulin-Different-Phenotype (%): 29%
  Total Cell Count: 261
[7]
  Population Apoptotic (%): 52%
  Population Fragmented Nuclei (%): 13%
  Population Healthy Nuclei (%): 38%
  Population Hoechst High Intensity Objects (%): 15%
  Population Membrane Permeable-Phenotype (%): 9%
  Population Mitochondria Different-Phenotype (%): 74%
  Population Mitotic Cells (%): 47%
  Population Normal (%): 84%
  Population Pyknosed Nuclei (%): 48%
  Population Tubulin-Different-Phenotype (%): 89%
  Total Cell Count: 225
[8]
  Population Apoptotic (%): 11%
  Population Fragmented Nuclei (%): 7%
  Population Healthy Nuclei (%): 72%
  Population Hoechst High Intensity Objects (%): 3%
  Population Membrane Permeable-Phenotype (%): 6%
  Population Mitochondria Different-Phenotype (%): 10%
  Population Mitotic Cells (%): 88%
  Population Normal (%): 96%
  Population Pyknosed Nuclei (%): 19%
  Population Tubulin-Different-Phenotype (%): 24%
  Total Cell Count: 187
[9]
  Population Apoptotic (%): 46%
  Population Fragmented Nuclei (%): 13%
  Population Healthy Nuclei (%): 61%
  Population Hoechst High Intensity Objects (%): 8%
  Population Membrane Permeable-Phenotype (%): 4%
  Population Mitochondria Different-Phenotype (%): 38%
  Population Mitotic Cells (%): 53%
  Population Normal (%): 91%
  Population Pyknosed Nuclei (%): 25%
  Population Tubulin-Different-Phenotype (%): 39%
  Total Cell Count: 387
[10]
  Population Apoptotic (%): 9%
  Population Fragmented Nuclei (%): 6%
  Population Healthy Nuclei (%): 81%
  Population Hoechst High Intensity Objects (%): 2%
  Population Membrane Permeable-Phenotype (%): 7%
  Population Mitochondria Different-Phenotype (%): 5%
  Population Mitotic Cells (%): 90%
  Population Normal (%): 97%
  Population Pyknosed Nuclei (%): 11%
  Population Tubulin-Different-Phenotype (%): 20%
  Total Cell Count: 474
[11]
  Population Apoptotic (%): 45%
  Population Fragmented Nuclei (%): 13%
  Population Healthy Nuclei (%): 60%
  Population Hoechst High Intensity Objects (%): 6%
  Population Membrane Permeable-Phenotype (%): 7%
  Population Mitochondria Different-Phenotype (%): 57%
  Population Mitotic Cells (%): 54%
  Population Normal (%): 93%
  Population Pyknosed Nuclei (%): 25%
  Population Tubulin-Different-Phenotype (%): 80%
  Total Cell Count: 302
[12]
  Population Apoptotic (%): 16%
  Population Fragmented Nuclei (%): 8%
  Population Healthy Nuclei (%): 84%
  Population Hoechst High Intensity Objects (%): 1%
  Population Membrane Permeable-Phenotype (%): 3%
  Population Mitochondria Different-Phenotype (%): 3%
  Population Mitotic Cells (%): 84%
  Population Normal (%): 98%
  Population Pyknosed Nuclei (%): 6%
  Population Tubulin-Different-Phenotype (%): 9%
  Total Cell Count: 367

## CCOc1cc2ncc(C#N)c(Nc3ccc(OCc4ccccn4)c(Cl)c3)c2cc1NC(=O)/C=C/CN(C)C [NERATINIB]
[1]
  Population Apoptotic (%): 50%
  Population Fragmented Nuclei (%): 20%
  Population Healthy Nuclei (%): 24%
  Population Hoechst High Intensity Objects (%): 20%
  Population Membrane Permeable-Phenotype (%): 0%
  Population Mitochondria Different-Phenotype (%): 85%
  Population Mitotic Cells (%): 50%
  Population Normal (%): 79%
  Population Pyknosed Nuclei (%): 55%
  Population Tubulin-Different-Phenotype (%): 55%
  Total Cell Count: 254
[2]
  Population Apoptotic (%): 21%
  Population Fragmented Nuclei (%): 25%
  Population Healthy Nuclei (%): 46%
  Population Hoechst High Intensity Objects (%): 19%
  Population Membrane Permeable-Phenotype (%): 3%
  Population Mitochondria Different-Phenotype (%): 15%
  Population Mitotic Cells (%): 78%
  Population Normal (%): 80%
  Population Pyknosed Nuclei (%): 27%
  Population Tubulin-Different-Phenotype (%): 15%
  Total Cell Count: 471
[3]
  Population Apoptotic (%): 43%
  Population Fragmented Nuclei (%): 25%
  Population Healthy Nuclei (%): 52%
  Population Hoechst High Intensity Objects (%): 29%
  Population Mitochondria Different-Phenotype (%): 22%
  Population Mitotic Cells (%): 56%
  Population Normal (%): 70%
  Population Pyknosed Nuclei (%): 21%
  Population Tubulin-Different-Phenotype (%): 23%
  Total Cell Count: 1420
[4]
  Population Apoptotic (%): 33%
  Population Fragmented Nuclei (%): 30%
  Population Healthy Nuclei (%): 50%
  Population Hoechst High Intensity Objects (%): 27%
  Population Membrane Permeable-Phenotype (%): 3%
  Population Mitochondria Different-Phenotype (%): 11%
  Population Mitotic Cells (%): 66%
  Population Normal (%): 72%
  Population Pyknosed Nuclei (%): 18%
  Population Tubulin-Different-Phenotype (%): 15%
  Total Cell Count: 844
[5]
  Population Apoptotic (%): 55%
  Population Fragmented Nuclei (%): 19%
  Population Healthy Nuclei (%): 20%
  Population Hoechst High Intensity Objects (%): 20%
  Population Membrane Permeable-Phenotype (%): 2%
  Population Mitochondria Different-Phenotype (%): 80%
  Population Mitotic Cells (%): 44%
  Population Normal (%): 79%
  Population Pyknosed Nuclei (%): 59%
  Population Tubulin-Different-Phenotype (%): 61%
  Total Cell Count: 262
[6]
  Population Apoptotic (%): 20%
  Population Fragmented Nuclei (%): 26%
  Population Healthy Nuclei (%): 50%
  Population Hoechst High Intensity Objects (%): 16%
  Population Mitochondria Different-Phenotype (%): 24%
  Population Mitotic Cells (%): 80%
  Population Normal (%): 83%
  Population Pyknosed Nuclei (%): 22%
  Population Tubulin-Different-Phenotype (%): 24%
  Total Cell Count: 531
[7]
  Population Apoptotic (%): 50%
  Population Fragmented Nuclei (%): 25%
  Population Healthy Nuclei (%): 50%
  Population Hoechst High Intensity Objects (%): 30%
  Population Membrane Permeable-Phenotype (%): 1%
  Population Mitochondria Different-Phenotype (%): 19%
  Population Mitotic Cells (%): 49%
  Population Normal (%): 69%
  Population Pyknosed Nuclei (%): 23%
  Population Tubulin-Different-Phenotype (%): 19%
  Total Cell Count: 1427
[8]
  Population Apoptotic (%): 42%
  Population Fragmented Nuclei (%): 31%
  Population Healthy Nuclei (%): 49%
  Population Hoechst High Intensity Objects (%): 25%
  Population Membrane Permeable-Phenotype (%): 0%
  Population Mitochondria Different-Phenotype (%): 12%
  Population Mitotic Cells (%): 57%
  Population Normal (%): 74%
  Population Pyknosed Nuclei (%): 18%
  Population Tubulin-Different-Phenotype (%): 14%
  Total Cell Count: 857
[9]
  Population Apoptotic (%): 62%
  Population Fragmented Nuclei (%): 23%
  Population Healthy Nuclei (%): 17%
  Population Hoechst High Intensity Objects (%): 23%
  Population Membrane Permeable-Phenotype (%): 2%
  Population Mitochondria Different-Phenotype (%): 56%
  Population Mitotic Cells (%): 37%
  Population Normal (%): 76%
  Population Pyknosed Nuclei (%): 58%
  Population Tubulin-Different-Phenotype (%): 29%
  Total Cell Count: 277
[10]
  Population Apoptotic (%): 17%
  Population Fragmented Nuclei (%): 21%
  Population Healthy Nuclei (%): 62%
  Population Hoechst High Intensity Objects (%): 15%
  Population Mitochondria Different-Phenotype (%): 14%
  Population Mitotic Cells (%): 82%
  Population Normal (%): 84%
  Population Pyknosed Nuclei (%): 16%
  Population Tubulin-Different-Phenotype (%): 27%
  Total Cell Count: 609
[11]
  Population Apoptotic (%): 52%
  Population Fragmented Nuclei (%): 29%
  Population Healthy Nuclei (%): 46%
  Population Hoechst High Intensity Objects (%): 32%
  Population Membrane Permeable-Phenotype (%): 0%
  Population Mitochondria Different-Phenotype (%): 15%
  Population Mitotic Cells (%): 47%
  Population Normal (%): 67%
  Population Pyknosed Nuclei (%): 23%
  Population Tubulin-Different-Phenotype (%): 16%
  Total Cell Count: 1487
[12]
  Population Apoptotic (%): 42%
  Population Fragmented Nuclei (%): 32%
  Population Healthy Nuclei (%): 51%
  Population Hoechst High Intensity Objects (%): 24%
  Population Mitochondria Different-Phenotype (%): 16%
  Population Mitotic Cells (%): 58%
  Population Normal (%): 75%
  Population Pyknosed Nuclei (%): 16%
  Population Tubulin-Different-Phenotype (%): 21%
  Total Cell Count: 828

— ChEMBL document CHEMBL4689842, “EUbOPEN Chemogenomics Library wave 1” (2021)
